Assay results pooled from the literature.
Compare with care: the assays were run in different laboratories.
Cell line: HepG2
Observed: cell growth or viability

CCOc1ccc(-c2nc3ccccc3n2Cc2ccccc2)cc1 — IC50 (MTT): 33.8 µM
COc1ccc(NC(=O)c2c(Nc3ccccc3)sc(C(=O)NN=Cc3cc(OC)c(OC)c(OC)c3)c2NC(C)=O)cc1 — viability (SRB; 10 µM; 48 h): 42.9%
Cc1cc(=O)oc2ccc(-c3cc(-c4ccccc4)nc(N)n3)c(O)c12 — inhibition (MTT; 2 µg/mL; 72 h): 0%
O=C(CN1C(=O)/C(=C/c2ccccc2F)SC1=S)Nc1ccccc1 — inhibition (MTT; 10 µM): 7.65%
CCCC1CCN(c2cc3c(cc2F)c(=O)c(-c2nc(C)no2)cn3CC)CC1 — EC50 (ATP luminescence; 48 h): > 40 µM
COc1ccc(NC(=O)c2c(Nc3ccccc3)sc(C(=O)NN=Cc3ccc(Br)cc3)c2NC(C)=O)cc1 — viability (SRB; 10 nM; 48 h): 92.7%
CC(=O)Oc1ccc(/C=N/NC(=O)c2ccc(Nc3cc(C)nc4c(O)cccc34)cc2)cc1 — inhibition (MTT; 20 µM): 56.7%
CCOC(=O)c1ccc(-n2c(-c3ccc(C)cc3)cc(-c3ccc(O)cc3)c(C#N)c2=O)cc1 — viability (MTT; 6.25 µM; 24 h): 67.9%
COc1ccc(NC(=O)c2c(Nc3ccccc3)sc(C(=O)NN=Cc3ccc(Cl)cc3)c2NC(C)=O)cc1 — viability (SRB; 10 nM; 48 h): 95.2%
CC(C)(CO)Cn1nc(-c2ccc3nc(OC4CC4)ccc3c2)c2c(N)ncnc21 — GI50: > 10 µM
C=CCn1c(-c2ccc([N+](=O)[O-])cc2)nc2ccccc21 — IC50 (MTT): 36.8 µM
CCOC(=O)c1ccc(-n2c(C)cc(/C=C/c3ccc(OC)cc3)c(C#N)c2=O)cc1 — viability (MTT; 1.56 µM; 24 h): 100%
COc1ccc(-c2cc(-c3ccc4oc(=O)cc(C)c4c3O)nc(N)n2)cc1 — inhibition (MTT; 2 µg/mL; 72 h): 0%
CN(C)C/C=N/NC(=O)Nc1cc2c(Nc3ccc(F)c(Cl)c3)ncnc2cc1O[C@H]1CCOC1 — IC50 (MTT; 72 h): 3.08 µM
c1ccc2[nH]c(-c3ccc4c(c3)OCO4)nc2c1 — IC50 (MTT; 48 h): > 100 µM
CCOC(=O)c1ccc(-n2c(C)cc(/C=C/c3ccc(OCC)cc3)c(C#N)c2=O)cc1 — viability (MTT; 100 µM; 24 h): 40.7%
COc1ccc(NC(=O)c2c(Nc3ccccc3)sc(C#N)c2NC(=O)CNc2ccc([N+](=O)[O-])cc2)cc1 — viability (SRB; 10 nM; 48 h): 86.4%
CCn1cc(-c2nc(C)no2)c(=O)c2cc(F)c(N3CCC(C)CC3)cc21 — EC50 (ATP luminescence; 48 h): > 40 µM
O=C(CN1C(=O)/C(=C/c2ccco2)SC1=S)Nc1ccccc1 — inhibition (MTT; 10 µM): 18.6%
COc1ccc(-c2nc3ccc(C)cc3[nH]2)cc1OC — IC50 (MTT; 48 h): 43.6 µM
COc1cc2ncnc(Nc3ccc(F)c(Cl)c3)c2cc1NC(=O)N/N=C/c1cccn1CCN(C)C — IC50 (MTT; 72 h): 0.11 µM
Cc1cc(=O)oc2ccc(-c3cc(-c4cccc(Cl)c4)nc(N)n3)c(O)c12 — inhibition (MTT; 32 µg/mL; 72 h): 19%
COc1ccc(NC(=O)c2c(Nc3ccccc3)sc(C#N)c2NC(=O)CNc2ccc(Br)cc2)cc1 — viability (SRB; 100 µM; 48 h): 39.7%
CCOc1ccc(-c2nc3ccc(C)cc3[nH]2)cc1 — IC50 (MTT; 48 h): 27.4 µM
O=C(CN1C(=O)/C(=C/c2ccccn2)SC1=S)Nc1ccccc1 — inhibition (MTT; 10 µM): 10.2%
COc1ccc(NC(=O)c2c(Nc3ccccc3)sc(C(=O)NN=Cc3ccccc3)c2NC(C)=O)cc1 — viability (SRB; 1 nM; 48 h): 99.3%
COc1cccc(-c2nc3ccc(C)cc3[nH]2)c1 — IC50 (MTT; 48 h): 26.9 µM
COc1ccc(NC(=O)c2c(Nc3ccccc3)sc(C#N)c2NC(=O)CNc2ccc(OC)c(OC)c2)cc1 — viability (SRB; 10 µM; 48 h): 71.4%
COc1cccc(NC(=O)CN2C(=O)/C(=C/C3CC3)SC2=S)c1 — inhibition (MTT; 10 µM): 12.1%
COc1ccc(NC(=O)c2c(Nc3ccccc3)sc(C#N)c2NC(=O)CNc2ccccc2Cl)cc1 — viability (SRB; 1 nM; 48 h): 101%
Cc1cc(=O)oc2ccc(-c3cc(-c4cccs4)nc(N)n3)c(O)c12 — inhibition (MTT; 8 µg/mL; 72 h): 0%
O=C(CN1C(=O)/C(=C/c2ccc([N+](=O)[O-])cc2)SC1=S)Nc1ccccc1 — inhibition (MTT; 10 µM): 22.6%
CCOC(=O)c1ccc(-n2c(N)c(C#N)c(CC#N)c(C#N)c2=O)cc1 — viability (MTT; 12.5 µM; 24 h): 63.6%
CCn1cc(-c2nnc(-c3cccnc3)o2)c(=O)c2cc(F)c(N3CCC(C)CC3)cc21 — EC50 (ATP luminescence; 48 h): > 40 µM
O=[N+]([O-])c1ccc(-c2nc3ccccc3[nH]2)cc1 — IC50 (MTT; 48 h): 21 µM
CCOC(=O)c1ccc(NC(=O)C2=C3C(=Nc4ccccc43)NC2=O)cc1 — viability (MTT; 25 µM; 24 h): 56.3%
CCn1cc(-c2nc(C)no2)c(=O)c2cc(F)c(N3CCC(C)(C)CC3)cc21 — EC50 (ATP luminescence; 48 h): > 40 µM
CCOC(=O)c1ccc(N2C(N)=C(C#N)C3(C(=O)Nc4ccccc43)C(C#N)=C2O)cc1 (stereo not drawn) — viability (MTT; 12.5 µM; 24 h): 37.7%
CC(=O)Nc1cccc(-n2c(=O)n(C3CC3)c(=O)c3c(Nc4ccc(I)cc4F)n(C)c(=O)c(C)c32)c1 — viability (resazurin; 25 nM; 72 h): 42.6%
